Test results from ChEMBL document CHEMBL1146561, “New sesterterpene sulfates from the sponge Darwinella australensis” (J Nat Prod, 2003).

Experiments:
Candida albicans = assay: Antimicrobial activity against Candida albicans at 25 ug by paper-disk method; format: functional; conditions: read-out: IZ
Outline: (§1)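 Paper-disk diffusion assay with 25 μg of sample applied. Activity was read as the diameter of the inhibition zone in mm.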

Bacillus subtilis = assay: Antimicrobial activity against Bacillus subtilis at 25 ug by paper-disk method; format: functional; conditions: read-out: IZ; outline: as §1
K562 = assay: Cytotoxicity against human K562 cells by MTT assay; format: functional; conditions: read-out: LC50 (the source's name)
Outline: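 Human leukemia K562 line; viability by MTT method; activity expressed as LC50 in μg/mL.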

Staphylococcus aureus = assay: Antimicrobial activity against Staphylococcus aureus at 25 ug by paper-disk method; format: functional; conditions: read-out: IZ; outline: as §1
Streptococcus sp. = assay: Antimicrobial activity against Streptococcus sp. at 25 ug by paper-disk method; format: functional; conditions: read-out: IZ; outline: as §1
Escherichia coli = assay: Antimicrobial activity against Escherichia coli at 25 ug by paper-disk method; format: functional; conditions: read-out: IZ; outline: as §1
[1] = Inhibition of cell division in sea urchin fertilized egg; format: functional, Strongylocentrotus intermedius
Outline: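 Fertilized eggs of the sea urchin Strongylocentrotus intermedius were scored for inhibition of cell division. IC50 is expressed in μg/mL.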

| SMILES | zone of inhibition at 25 µg/disc (Candida albicans) | zone of inhibition at 25 µg/disc (Bacillus subtilis) | CC50 (K562) | zone of inhibition at 25 µg/disc (Staphylococcus aureus) | zone of inhibition at 25 µg/disc (Streptococcus sp.) | zone of inhibition at 25 µg/disc (Escherichia coli) | IC50 [1] |
| --- | --- | --- | --- | --- | --- | --- | --- |
| C[C@H]1CC[C@H]2C(=CC(=O)CC2(C)C)[C@@]1(C)CCC(CCCc1ccoc1)COS(=O)(=O)[O-].[Na+] (stereo not given in full) [HALISULPHATE 8] | < 3 mm | < 3 mm | > 100 µg/mL | < 3 mm | < 3 mm | < 3 mm | – |
| C[C@H]1CC[C@H]2C(=CCCC2(C)C)[C@@]1(C)CCC(CCCC1=CC(=O)OC1)COS(=O)(=O)[O-].[Na+] (stereo not given in full) [HALISULPHATE 9] | < 3 mm | < 3 mm | > 100 µg/mL | < 3 mm | < 3 mm | < 3 mm | 50 µg/mL |
| COC1C=C(CCCC(CC[C@]2(C)C3=CCCC(C)(C)[C@H]3CC[C@@H]2C)COS(=O)(=O)[O-])C(=O)O1.[Na+] (stereo not given in full) [HALISULPHATE 10] | < 3 mm | < 3 mm | > 100 µg/mL | < 3 mm | < 3 mm | < 3 mm | 35 µg/mL |
